Reference: ChEMBL document CHEMBL3525900, “Pharmacokinetics, distribution, and metabolism of [14C]sunitinib in rats, monkeys, and humans” (Drug Metab Dispos, 2012)

Columns and labels:
[1] = test system: Adrenal; assay: Drug concentration in male Lister Hooded pigmented rat adrenal assessed as radioactivity per gram of tissue at 20 mg/kg administered as single dose via gastric gavage measured after 336 hrs by autoradiographic analysis; type: ADME, organism-based; design: dose 20 mg/kg, dosed compound name [14C]Sunitinib; conditions: in vivo, po
[2] = test system: Zone of skin; assay: Drug concentration in female Lister Hooded pigmented rat abdomen skin assessed as radioactivity per gram of tissue at 20 mg/kg administered as single dose via gastric gavage measured after 168 hrs by autoradiographic analysis; type: ADME, organism-based; design: dose 20 mg/kg, dosed compound name [14C]Sunitinib; conditions: in vivo, po
In short: (§1)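 Pigmented Lister Hooded rats, 7-8 weeks old, received [14C]sunitinib L-malate by gavage at 20 mg/kg (15 mg freebase/kg, 100 µCi/kg). One rat per sex was killed by CO2 at each of 24, 72, 168 and 336 h. Carcasses were frozen in solid CO2/hexane and cut into 30 µm sagittal sections, then freeze-dried. Tissue radioactivity was quantified by whole-body autoradiography calibrated against standards by regression (LOQ 0.04–0.06 µg eq/g).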

[3] = test system: Zone of skin; assay: Drug concentration in female Lister Hooded pigmented rat abdomen skin assessed as radioactivity per gram of tissue at 20 mg/kg administered as single dose via gastric gavage measured after 336 hrs by autoradiographic analysis; type: ADME, organism-based; design: dose 20 mg/kg, dosed compound name [14C]Sunitinib; conditions: in vivo, po; in short: as §1
[4] = test system: Small intestine; assay: Drug concentration in female albino rat small intestine assessed as radioactivity per gram of tissue at 20 mg/kg administered as single dose via gastric gavage measured after 3 hrs by autoradiographic analysis; type: ADME, organism-based; design: dose 20 mg/kg, dosed compound name [14C]Sunitinib; conditions: in vivo, po
[5] = test system: Adrenal; assay: Drug concentration in male albino rat adrenal assessed as radioactivity per gram of tissue at 20 mg/kg administered as single dose via gastric gavage measured after 168 hrs by autoradiographic analysis; type: ADME, organism-based; design: dose 20 mg/kg, dosed compound name [14C]Sunitinib; conditions: in vivo, po
[6] = test system: Blood; assay: Drug concentration in male albino rat blood assessed as radioactivity per gram of tissue at 20 mg/kg administered as single dose via gastric gavage measured after 24 hrs by autoradiographic analysis; type: ADME, organism-based; design: dose 20 mg/kg, dosed compound name [14C]Sunitinib; conditions: in vivo, po
[7] = test system: Homo sapiens; assay: Apparent oral clearance as total radioactivity in human plasma at 50 mg, po administered as single dose measured up to 24 hrs by LC/MS/MS analysis; type: ADME, organism-based; design: dosed compound name [14C]Sunitinib; conditions: in vivo
[8] = Drug recovery in feces of male Sprague-Dawley rat at 15 mg/kg, po administered as single dose during 0 to 72 hrs by liquid scintillation counting; type: ADME, organism-based; design: dose 15 mg/kg, dosed compound name [14C]Sunitinib, route oral; conditions: in vivo
[9] = Drug concentration in female albino rat bone marrow assessed as radioactivity per gram of tissue at 20 mg/kg administered as single dose via gastric gavage measured after 3 hrs by autoradiographic analysis; type: ADME, organism-based; design: dose 20 mg/kg, dosed compound name [14C]Sunitinib; conditions: in vivo, po
In short: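 Sprague Dawley (albino) and Lister Hooded (pigmented) rats, ca 7-8 weeks old, 179-310 g, acclimated 7 days. Single gavage dose of [14C]sunitinib L-malate (15 mg freebase/kg, 100 µCi/kg). One male and one female killed by CO2 per time point: albino at 3, 6, 24, 72, 168 h; pigmented at 24, 72, 168, 336 h. Carcasses frozen in solid CO2/hexane, 30 µm sagittal sections freeze-dried. Tissue radioactivity read by quantitative whole-body autoradiography against regression of standards, mean background subtracted.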

[10] = Drug concentration in male albino rat bone marrow assessed as radioactivity per gram of tissue at 20 mg/kg administered as single dose via gastric gavage measured after 3 hrs by autoradiographic analysis; type: ADME, organism-based; design: dose 20 mg/kg, dosed compound name [14C]Sunitinib; conditions: in vivo, po
[11] = test system: Spleen; assay: Drug concentration in male albino rat spleen assessed as radioactivity per gram of tissue at 20 mg/kg administered as single dose via gastric gavage measured after 72 hrs by autoradiographic analysis; type: ADME, organism-based; design: dose 20 mg/kg, dosed compound name [14C]Sunitinib; conditions: in vivo, po
[12] = test system: Adrenal; assay: Drug concentration in female albino rat adrenal assessed as radioactivity per gram of tissue at 20 mg/kg administered as single dose via gastric gavage measured after 3 hrs by autoradiographic analysis; type: ADME, organism-based; design: dose 20 mg/kg, dosed compound name [14C]Sunitinib; conditions: in vivo, po
In short: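 Sprague Dawley (albino) rats, ca 7-8 weeks old, received a single gastric-gavage dose of [14C]sunitinib L-malate at 20 mg/kg (15 mg freebase/kg, 100 µCi/kg). One animal per sex killed by CO2 at 3, 6, 24, 72 and 168 h, then frozen in CO2/hexane. 30 µm sagittal sections were cut and freeze-dried. Radioactivity per gram quantified by whole-body autoradiography using regression against standards. LOQ 0.04–0.06 µg freebase equiv/g.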

[13] = test system: Pancreas; assay: Drug concentration in male albino rat pancreas assessed as radioactivity per gram of tissue at 20 mg/kg administered as single dose via gastric gavage measured after 6 hrs by autoradiographic analysis; type: ADME, organism-based; design: dose 20 mg/kg, dosed compound name [14C]Sunitinib; conditions: in vivo, po
[14] = Drug recovery in urine of male Sprague-Dawley rat at 15 mg/kg, po administered as single dose during 0 to 72 hrs by liquid scintillation counting; type: ADME, organism-based; design: dose 15 mg/kg, dosed compound name [14C]Sunitinib, route oral; conditions: in vivo
[15] = test system: Pancreas; assay: Drug concentration in female albino rat pancreas assessed as radioactivity per gram of tissue at 20 mg/kg administered as single dose via gastric gavage measured after 3 hrs by autoradiographic analysis; type: ADME, organism-based; design: dose 20 mg/kg, dosed compound name [14C]Sunitinib; conditions: in vivo, po
In short: (§2)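 Sprague Dawley albino rats, ca 7-8 weeks old, dosed once by gastric gavage with [14C]sunitinib L-malate (15 mg freebase/kg, 100 µCi/kg). One male and one female killed by CO2 at 3, 6, 24, 72 and 168 h. Carcasses frozen in solid CO2/hexane, embedded and cut into 30 µm sagittal sections, then freeze-dried. Radioactivity quantified by whole-body autoradiography against standards by regression, background subtracted.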

[16] = Drug concentration in male albino rat testis assessed as radioactivity per gram of tissue at 20 mg/kg administered as single dose via gastric gavage measured after 24 hrs by autoradiographic analysis; type: ADME, organism-based; design: dose 20 mg/kg, dosed compound name [14C]Sunitinib; conditions: in vivo, po
[17] = test system: Thymus; assay: Drug concentration in male Lister Hooded pigmented rat thymus assessed as radioactivity per gram of tissue at 20 mg/kg administered as single dose via gastric gavage measured after 168 hrs by autoradiographic analysis; type: ADME, organism-based; design: dose 20 mg/kg, dosed compound name [14C]Sunitinib; conditions: in vivo, po
[18] = Drug concentration in female Lister Hooded pigmented rat preputial gland assessed as radioactivity per gram of tissue at 20 mg/kg administered as single dose via gastric gavage measured after 24 hrs by autoradiographic analysis; type: ADME, organism-based; design: dose 20 mg/kg, dosed compound name [14C]Sunitinib; conditions: in vivo, po
In short: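 Lister Hooded (pigmented) rats, ca 7-8 weeks old, acclimated 7 days, given [14C]sunitinib L-malate by gastric gavage at 20 mg/kg (15 mg freebase/kg, 100 µCi/kg). One male and one female killed by CO2 at 24, 72, 168 and 336 h. Carcasses frozen in solid CO2/hexane and embedded in frozen cellulose. 30 µm sagittal cryosections were freeze-dried. Tissue radioactivity measured by quantitative whole-body autoradiography against calibration standards, with background subtracted.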

[19] = test system: Kidney; assay: Drug concentration in female albino rat kidney assessed as radioactivity per gram of tissue at 20 mg/kg administered as single dose via gastric gavage measured after 3 hrs by autoradiographic analysis; type: ADME, organism-based; design: dose 20 mg/kg, dosed compound name [14C]Sunitinib; conditions: in vivo, po; in short: as §2
[20] = test system: Lung; assay: Drug concentration in male Lister Hooded pigmented rat lung assessed as radioactivity per gram of tissue at 20 mg/kg administered as single dose via gastric gavage measured after 168 hrs by autoradiographic analysis; type: ADME, organism-based; design: dose 20 mg/kg, dosed compound name [14C]Sunitinib; conditions: in vivo, po
[21] = test system: Cynomolgus monkey; assay: AUC (0 to infinity) as total radioactivity in female cynomolgus monkey plasma at 6 mg/kg, po administered as single dose by LC/MS/MS analysis; type: ADME, organism-based, Macaca fascicularis; design: time infinity, dose 6 mg/kg, dosed compound name [14C]Sunitinib, route oral; conditions: in vivo
In short: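 Cynomolgus monkeys of both sexes received one oral gavage of [14C]sunitinib L-malate at 6 mg/kg (37 µCi/kg). Femoral-vein blood was taken into heparin from 0.5 to 336 h. Plasma was kept cold and protected from light, then stored at -80 °C. Total radioactivity was by scintillation counting and sunitinib by methanol-extraction LC-MS-MS. Cmax was from raw data, t½ from the log-linear terminal slope, AUC(0-∞) by linear trapezoidal rule.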

[22] = test system: Large intestine; assay: Drug concentration in male albino rat large intestine assessed as radioactivity per gram of tissue at 20 mg/kg administered as single dose via gastric gavage measured after 72 hrs by autoradiographic analysis; type: ADME, organism-based; design: dose 20 mg/kg, dosed compound name [14C]Sunitinib; conditions: in vivo, po
[23] = Drug concentration in male albino rat bladder assessed as radioactivity per gram of tissue at 20 mg/kg administered as single dose via gastric gavage measured after 24 hrs by autoradiographic analysis; type: ADME, organism-based, Urinary bladder; design: dose 20 mg/kg, dosed compound name [14C]Sunitinib; conditions: in vivo, po

SMILES: CCN(CC)CCNC(=O)c1c(C)[nH]c(/[14CH]=C2\C(=O)Nc3ccc(F)cc32)c1C.O=C(O)C[C@H](O)C(=O)O
- Radiolabel recovery [1]: 0.16 ugequiv
- Radiolabel recovery [2]: 0.17 ugequiv
- Radiolabel recovery [3]: 0.36 ugequiv
- Radiolabel recovery [4]: 14.16 ugequiv
- Radiolabel recovery [5]: 0.31 ugequiv
- Radiolabel recovery [6]: 0.07 ugequiv
- CL/F [7]: 23.5 L/h
- Radiolabel recovery [8]: 75.2%
- Radiolabel recovery [9]: 10.64 ugequiv
- Radiolabel recovery [10]: 7.55 ugequiv
- Radiolabel recovery [11]: 0.2 ugequiv
- Radiolabel recovery [12]: 29.98 ugequiv
- Radiolabel recovery [13]: 9.18 ugequiv
- Radiolabel recovery [14]: 8.5%
- Radiolabel recovery [15]: 13.45 ugequiv
- Radiolabel recovery [16]: 2.8 ugequiv
- Radiolabel recovery [17]: 0.06 ugequiv
- Radiolabel recovery [18]: 4.5 ugequiv
- Radiolabel recovery [19]: 16.11 ugequiv
- Radiolabel recovery [20]: 0.06 ugequiv
- AUC [21]: 5692 ng.Eq.hr/ml
- Radiolabel recovery [22]: 0.08 ugequiv
- Radiolabel recovery [23]: 0.35 ugequiv
